Ends that are not written are not given here. * marks the point of attachment. FITC = O=C1OC2(c3ccc(O)cc3Oc3cc(O)ccc32)c2ccc(NC(=S)*)cc21; Ahx = NCCCCCC(=O)O
Tests used:
HEK-3KO cells = assay: Cellular fractionation into cytosol and crude membrane, immunoblot; assay type: cell-based; conditions: for localization on co-expression of IP3R1-HA^WT and 3F-Bok^WT: IP3R1-HA^WT and 3F-Bok^WT co-expressed; for localization, expressed alone: cytosol / membrane fractions
Procedure, shortened: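 HEK-3KO cells are PEI-transfected (1-2 μg cDNA) with tagged mouse constructs, harvested in ice-cold homogenization buffer and sonicated. They are then spun at 20,000xg for 60 min at 4°C. The supernatant gives the cytosol fraction, and the pellet, resuspended in buffer, gives crude membranes. Fractions go through SDS-PAGE and ECL immunoblot, with transaldolase as the cytosol marker and Hrd1 as the membrane marker.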

3F-Bok^WT = assay: Anti-HA IP of IP3R1-HA constructs and co-IP of 3F-Bok^WT from HEK-3KO cells; assay type: cell-based, mouse; conditions: IP3R1-HA and 3F-Bok co-transfected, immunoblot
Procedure, shortened: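 Cotransfection uses full-length C-terminally HA-tagged mouse IP3R1 and N-terminally 3xFlag-tagged mouse Bok, with 1-2 μg cDNA and PEI, in HEK-3KO cells seeded at 6-8x10^5/well and transfected ~24 h later. Rabbit anti-HA precipitates from lysates. Blots of precipitates and inputs are probed with mouse anti-HA and anti-Bok, with p97 as input loading control. Detection is by ECL after SDS-PAGE and nitrocellulose transfer.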

IP3R1 = conditions: ref [3]; cited from earlier work
HS-Bok = target: T1, HS-Bok (Mus musculus, UniProt O35425); assay: Fluorescence polarization; assay type: binding; conditions: FP, PBS pH 7.4 / 0.1% BSA
T1 sequence (O35425 1-213): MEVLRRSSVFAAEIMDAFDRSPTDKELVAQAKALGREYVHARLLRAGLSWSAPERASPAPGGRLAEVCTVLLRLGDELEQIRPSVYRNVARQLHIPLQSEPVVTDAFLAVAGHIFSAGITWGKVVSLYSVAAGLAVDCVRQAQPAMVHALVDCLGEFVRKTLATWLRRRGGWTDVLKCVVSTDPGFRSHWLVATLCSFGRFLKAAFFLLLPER

[1] = target: FITC-IP3R1^1904-1940 (mouse) (UniProt P11881); assay: fluorescence polarisation
[2] = target: FITC-IP3R1^1898-1929 (mouse) (UniProt P11881); assay: fluorescence polarisation
[3] = target: FITC-IP3R1^1898-1940 (mouse) (UniProt P11881); assay: fluorescence polarisation
3F-Bok^ΔTM = assay: Anti-HA IP and co-IP of TM domain-lacking constructs from HEK-3KO cells; assay type: cell-based, mouse; conditions: immunoblot
Procedure, shortened: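 HEK-3KO cells (6-8x10^5/well) are transfected ~24 h after seeding with 1-2 μg cDNA using PEI. Constructs are mouse IP3R1 with a C-terminal HA tag, truncated to aa 1-2264, and mouse Bok with an N-terminal 3xFlag tag, truncated to aa 1-187. Lysates are immunoprecipitated with rabbit anti-HA. Samples are heated (37°C 30 min or boiled 5 min), run on SDS-PAGE, blotted to nitrocellulose and detected by ECL. p97 is the input loading control.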

HS-HA = assay: FP of FITC-conjugated peptide with negative control HS-HA; assay type: binding; conditions: PBS pH 7.4 / 0.1% BSA, FITC-IP3R1^1898-1940
HS-IP3R1 = assay type: binding, mouse; conditions: PBS / 0.1% BSA, 16h at 4°C, anti-IP3R1^1884-1903 IP, immunoblot
Procedure, shortened: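 His-SUMO-tagged mouse Bok and IP3R1 fragments, plus an HA-tag control, are expressed in E. coli BL21-CodonPlus(DE3)-RIPL. Cells are grown at 37°C to OD600 ~0.6, then induced with 1 mM IPTG for ~18 h at 16°C. Protein is purified on Ni-NTA in pH 7.4 phosphate buffer and eluted with 400 mM imidazole. Mixtures are immunoprecipitated with rabbit anti-IP3R1 (aa 1884-1903) and probed by immunoblot.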

Molecule: IP3R1-HA^ΔTM, Δ1916-1917: lacks TM domains and the ability to bind Bok
- localization upon co-transfection of 3F-Bok^WT (HEK-3KO cells): an effect not seen

Molecule: IP3R1-HA^Δ1916-1917: IP3R1-HA deletion mutant, Bok binding-deficient
- co-IP of 3F-Bok^WT (3F-Bok^WT): failed to co-IP 3F-Bok^WT

Molecule: Bcl-2: Bcl-2 family protein reported to interact with IP3Rs
- strength of interaction with IP3R1 relative to Bok (IP3R1): much less strongly than Bok

Molecule: Bcl-xL: Bcl-2 family protein reported to interact with IP3Rs
- strength of interaction with IP3R1 relative to Bok (IP3R1): much less strongly than Bok

Molecule: FITC-IP3R1^1907-1921: shorter peptide which encompasses just the ANCHOR2 "peak" shown in Figure 1C (ITEEVRDQLLEASAA; also: FITC-conjugated, position not given here)
- binding to HS-Bok (in words) (HS-Bok): does not bind to HS-Bok at all

Molecule: IP3R1-HA^WT: mouse IP3R1 tagged at the C-terminus with an HA epitope
- co-IP of 3F-Bok^WT (3F-Bok^WT): allowed for efficient co-IP of 3F-Bok^WT
- localization on co-expression of IP3R1-HA^WT and 3F-Bok^WT (HEK-3KO cells): the same localization is maintained
- localization, expressed alone (HEK-3KO cells): localize completely to membranes

Molecule: HS-Bok (from UniProt O35425 1-213) (natural protein)
- Kd [1]: 398 nM
- Kd [2]: 265 nM
- Kd [3]: 64 nM

Molecule: IP3R1-HA^ΔTM: contains amino acids 1-2264 of IP3R1
- co-IP of cytosolic 3F-Bok^ΔTM and IP3R1-HA^ΔTM (3F-Bok^ΔTM): strongly co-IP
- localization upon co-transfection of 3F-Bok^WT (HEK-3KO cells): becomes more membrane-associated
- localization, expressed alone (HEK-3KO cells): predominantly cytosolic

Molecule: IP3R1-HA^Δ1920-1921: IP3R1-HA deletion mutant
- co-IP of 3F-Bok^WT (3F-Bok^WT): failed to co-IP 3F-Bok^WT

Molecule: IP3R1-HA^Δ1917: IP3R1-HA deletion mutant
- co-IP of 3F-Bok^WT (3F-Bok^WT): failed to co-IP 3F-Bok^WT

Molecule: {FITC-Ahx}-KKAKEPTTQITEEVRDQLLEASAATRKAFTTFRREADPDDHYQ (N-terminus assumed) [FITC-IP3R1^1898-1940]
- binding to HS-HA (in words) (HS-HA): but not negative control HS-HA
- binding to HS-Bok (in words) (HS-Bok): bound with high affinity

Molecule: IP3R1-HA^Δ1909-1941: IP3R1-HA construct with the largest deletion
- co-IP of 3F-Bok^WT (3F-Bok^WT): did not co-IP 3F-Bok^WT

B1: HS-Bok: bacterially expressed, His-sumo (HS) tagged mouse Bok (protein, UniProt O35425 1-213, looked up)
Bcl-2-related ovarian killer …: T1 sequence (O35425 1-213)
modifications: His-SUMO tag
- co-IP with HS-IP3R1 (HS-IP3R1): strong co-IP

B2: 3F-Bok^WT: Bok from mouse tagged at the N-terminus with a 3xFlag epitope (protein)
chain: T1 sequence (O35425 1-213)
modifications: left off: 3xFlag, N-terminal, kept
- localization on co-expression of IP3R1-HA^WT and 3F-Bok^WT (HEK-3KO cells): the same localization is maintained, with an increase in Bok expression level
- localization, expressed alone (HEK-3KO cells): localize completely to membranes

B3: 3F-Bok^ΔTM: contains amino acids 1-187 of Bok (protein)
chain: MEVLRRSSVFAAEIMDAFDRSPTDKELVAQAKALGREYVHARLLRAGLSWSAPERASPAPGGRLAEVCTVLLRLGDELEQIRPSVYRNVARQLHIPLQSEPVVTDAFLAVAGHIFSAGITWGKVVSLYSVAAGLAVDCVRQAQPAMVHALVDCLGEFVRKTLATWLRRRGGWTDVLKCVVSTDPGFR
modifications: left off: 3xFlag, N-terminal, kept
- localization, expressed alone (HEK-3KO cells): predominantly cytosolic
